# Bioassay records (PubChem)
# DDE Tn6 FP inh: inhibitors of Tn6 peptide binding to human fibrin DD(E). P02675. inhibition, % at 8.3 µM. actives 0.21% (n = 370,000). Fibrin DD(E) TRITC-Tn6 fluorescence polarization displacement;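 active = inhibition above a per-campaign cutoff: mean of compounds within control limits plus 3 SD, cut at about 15% in these data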;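 note: 0% = median of all compound wells on the plate and 100% = blocking peptide control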
# Tn7 DDE FP: disrupts Tn7 cyclic peptide binding to fibrin D-Dimer-E complex; P02675; FP displacement of FITC-Tn7 peptide from fibrin DD(E); 0% = median of compound wells per plate; inhibition, % at 8.3 µM; actives 0.13% (n = 370,000); AID 720508;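 active = inhibition above the mean of compounds falling within the control limits plus 3 SD of them, cut at about 14% in these data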;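 note: 0% = plate median of compound wells and 100% = 10 µM Aha-Tn7 peptide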
#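 Measure: % inhibition scaled between sample-field median and high-control FP; Test system: human fibrin DD(E); Quantity: 2 µM final DD(E) protein; Doses: one dose, 8.3 µM nominal; Schedule: compound with protein 10 min, then 3 h after probe, room temperature; Detection: fluorescence polarization; Medium: Tris buffer with calcium and detergent, pH 7.8.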
# TCR-CD3 inh: blocks the human TCR-CD3 interaction. inhibition, % at 9.4 µM. actives 0.37% (n = 360,000). TAMRA-labeled TCR probe fluorescence, biochemical. AID 651800; in the data active = inhibition above about 19%;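 note: recombinant mutant TCR 2C K166C tagged with TAMRA read by polarization; 0% = receptor in buffer alone and 100% = receptor with positive control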
# HTRA1 inhibitor: HTRA1 (human) protease inhibition. Q92743. recombinant HTRA1, FP-rhodamine activity-based probe, fluorescence polarization. inhibition, % at 5.96 µM. actives 0.5% (n = 340,000); in the data active = inhibition above about 36%;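 note: 0% = enzyme with DMSO and 100% = wells lacking enzyme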
# mABHD4 FP: inhibitors of mouse ABHD4 | actives 0.54% (n = 370,000) | inhibition, % at 8.92 µM | purified mABHD4, FP-Rh probe fluorescence polarization | AID 720543;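 active = inhibition exceeding the mean over every tested compound plus 3 SD, cut at about 30% in these data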;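 note: 0% = plate median of compound wells and 100% = S159A mutant with DMSO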
#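 Assay system: Wild-type mouse ABHD4 protein | Medium: HEPES pH 7.0 buffer, 150 mM NaCl, 0.01% Pluronic F-127 | Incubation: Enzyme–compound pre-incubation 45 min, then probe 60 min, both 25 °C | Technique: Fluorescence polarization with parallel and perpendicular emission, 525/598 nm | Evaluation: % inhibition of FP-Rh probe binding versus controls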
# SIAE inh: human SIAE inhibition, primary screen; Q9HAT2; SIAE FP-Rh probe binding, fluorescence polarization; inhibition, % at 9.66 µM; actives 0.69% (n = 370,000);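 active = inhibition above a cutoff: mean of compounds within the control limits plus 3 SD of those, cut at about 17% in these data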;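 note: 0% = plate median of compound wells and 100% = probe without SIAE protein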
# SIAE inh conf: confirmation of human SIAE inhibitors. actives 13% (n = 2,300). shares compounds with SIAE inh. SIAE FP-Rh activity-based probe, fluorescence polarization. inhibition, % at 9.66 µM;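 active = mean inhibition of the replicates above the hit cutoff set in the primary screen, cut at about 17% in these data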;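 note: 0% = SIAE with DMSO and probe and 100% = probe without SIAE; inhibitors lower polarization as more probe stays unbound to SIAE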
# Active calls of the source: *; / = no result given. Compounds with a hit are over-represented: about 1.8% of the library has one in this group of screens.
SMILES,DDE Tn6 FP inh,Tn7 DDE FP,TCR-CD3 inh,HTRA1 inhibitor,mABHD4 FP,SIAE inh,SIAE inh conf
CCOC(=O)[C@]12CCCC=C1N(CCCOC)C(=O)[C@@H]2CC(=O)N1CCN(C(=O)C2CC2)CC1,3,-5,/,/,2,1,/
C[C@H]1Cn2cnc(C(=O)N(C)Cc3ccccc3)c2C(=O)N1,3,-3,-3,/,7,9,/
O=S(=O)(c1ccc(Cl)c(NC(=S)N/N=C/c2ccc(O)cc2)c1)N1CCOCC1,2,5,-1,-19,2,18*,5
O=[N+]([O-])c1ccc(CN2[C@H](COCc3ccccc3)C=CS2(=O)=O)cc1,-5,-4,-6,/,4,-1,/
CN(C)c1ccc(C(CNC(=O)c2ccc(C#N)cc2)c2c[nH]c3ccccc23)cc1 (stereo not drawn),-5,-8,-5,17,-1,24*,7
O=C(N/N=C/c1cn(-c2ccccc2)nc1-c1ccccc1)c1ccco1,-6,12,-2,-44,-14,21*,3
COC(=O)c1cccc(Cn2ccc3ccc(-c4ccc5ccn(C(=O)c6cccc(OC)c6)c5c4)cc32)c1,6,-1,/,/,-21,-9,/
COc1ccc(NC(=O)c2cc3c(-c4ccc(OC)c(OC)c4)nn(C)c3s2)cc1OC,-13,8,9,14,17,19*,13
COCCN=c1scc(-c2ccccc2)n1/N=C/c1c[nH]c2ccccc12,8,-4,-6,20,21,9,/
